Activity calls are given as the source filed them. Starred links: 1 amine or outer side, 2 acyl side, 3 side chain; linkers in the order of their positions; H or OH if unused. Positions of bridges follow the written chain, without caps; N, C: chain ends. Non-standard residues stand in square brackets, D forms with d. Residues, ends and D or L forms follow the SMILES beside them. *: point of attachment. X3 = CC(=O)N[C@H]1[C@@H](O[C@H](C)[C@H](NO[*:2])C(=O)[*:1])O[C@H](CO)[C@H](O)[C@@H]1O[C@@H]1O[C@H](CO)[C@H](O)[C@H](O)[C@H]1O; X1 = CC(=O)N[C@@H]1[C@@H](O[C@@H]2O[C@H](CO)[C@H](O)[C@H](O)[C@H]2O)[C@@H](O)[C@@H](CO)O[C@@H]1*; X2 = CC1(C)OC[C@@H](C(=O)[*:2])N1[*:1]
Experiments:
[1] = Antiproliferative activity against human bladder epithelial cells assessed as inhibition of [3H]thymidine incorporation after 48 hrs relative to as-APF; format: functional, Epithelial cell; design: scale not given: the % may be the effect or the level left
Outline: (§1)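 Primary normal human bladder epithelial cells, explanted from cystoscopy biopsies, plated at 1.5 × 10⁴ cells/well in MEM with 10% heat-inactivated FBS. Congeners dissolved in acetonitrile/water (1:1), added in serum-free MEM in 10-fold dilutions up to the 25 µM assay cutoff. Incubated 48 h at 37 °C, 5% CO₂. ³H-thymidine uptake counted on filters. Activity expressed relative to the standard control run on each plate. Triplicates, at least two runs, ANOVA.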

Epithelial cell = assay: Antiproliferative activity against human bladder epithelial cells assessed as inhibition of [3H]thymidine incorporation at <25 uM after 48 hrs relative to as-APF; format: functional, cell-based; outline: as §1

**Q.** Which Activity [1] does the source give for `CC(=O)N[C@H]1[C@@H](O[C@H](C)[C@H](N)C(=O)N[C@H](C(=O)N[C@@H](C)C(=O)N[C@@H](C)C(=O)N[C@@H](C)C(=O)N[C@H](C(=O)N[C@H](C(=O)N[C@H](C(=O)N[C@@H](C)C(=O)O)C(C)C)C(C)C)C(C)C)C(C)C)O[C@H](CO)[C@H](O)[C@@H]1O[C@@H]1O[C@H](CO)[C@H](O)[C@H](O)[C@H]1O` (H-T(X1)VAAAVVVA-OH) here?
**A.** 0.3%

**Q.** Which Activity (Epithelial cell) does the source give for `CC(=O)N[C@H]1[C@@H](O[C@H](C)[C@H](N)C(=O)N[C@@H](Cc2ccc(O)cc2)C(=O)N2CCC[C@H]2C(=O)N[C@@H](C)C(=O)N[C@@H](C)C(=O)N[C@H](C(=O)N[C@H](C(=O)N[C@H](C(=O)N[C@@H](C)C(=O)O)C(C)C)C(C)C)C(C)C)O[C@H](CO)[C@H](O)[C@@H]1O[C@@H]1O[C@H](CO)[C@H](O)[C@H](O)[C@H]1O` (H-T(X1)YPAAVVVA-OH) here?
**A.** inactive

**Q.** For `CC(=O)N[C@H]1[C@@H](O[C@H](C)[C@H](N)C(=O)N[C@H](C(=O)N2CCC[C@H]2C(=O)N[C@@H](C)C(=O)N[C@@H](C)C(=O)N[C@H](C(=O)N[C@H](C(=O)N[C@H](C(=O)N[C@@H](C)C(=O)N[C@@H](CCCCN)C(=O)O)C(C)C)C(C)C)C(C)C)C(C)C)O[C@H](CO)[C@H](O)[C@@H]1O[C@@H]1O[C@H](CO)[C@H](O)[C@H](O)[C@H]1O` (H-T(X1)VPAAVVVAK-OH), which Activity (Epithelial cell) is on record?
**A.** inactive

**Q.** For `CC[C@H](C)[C@H](NC(=O)[C@H](C)NC(=O)[C@H](C)NC(=O)[C@@H]1CCCN1C(=O)[C@@H](NC(=O)[C@@H](N)[C@@H](C)O[C@H]1O[C@H](CO)[C@H](O)[C@H](O[C@@H]2O[C@H](CO)[C@H](O)[C@H](O)[C@H]2O)[C@H]1NC(C)=O)C(C)C)C(=O)N[C@H](C(=O)N[C@H](C(=O)N[C@@H](C)C(=O)O)[C@@H](C)CC)C(C)C` (H-T(X1)VPAAIVIA-OH), which Activity (Epithelial cell) is on record?
**A.** inactive

**Q.** With `CC(=O)N[C@H]1[C@@H](O[C@H](C)[C@H](N)C(=O)N[C@H](C(=O)N2CCC[C@H]2C(=O)N[C@@H](C)C(=O)N[C@@H](CO)C(=O)N[C@H](C(=O)N[C@H](C(=O)N[C@H](C(=O)N[C@@H](CO)C(=O)O)C(C)C)C(C)C)C(C)C)C(C)C)O[C@H](CO)[C@H](O)[C@@H]1O[C@@H]1O[C@H](CO)[C@H](O)[C@H](O)[C@H]1O` (H-T(X1)VPASVVVS-OH) as the compound, how does the Activity [1] read?
**A.** 0.2%

**Q.** With `CC(=O)N[C@H]1[C@@H](O[C@H](C)[C@H](N)C(=O)N[C@H](C(=O)N2CCC[C@H]2C(=O)N[C@@H](C)C(=O)N[C@@H](C)C(=O)N[C@H](C(=O)N[C@H](C(=O)O)C(C)C)C(C)C)C(C)C)O[C@H](CO)[C@H](O)[C@@H]1O[C@@H]1O[C@H](CO)[C@H](O)[C@H](O)[C@H]1O` (H-T(X1)VPAAVV-OH) as the compound, how does the Activity (Epithelial cell) read?
**A.** inactive

**Q.** With `CC(=O)N[C@H]1[C@@H](O[C@H](C)[C@H](N)C(=O)N[C@H](C(=O)N2[C@H](C(=O)N[C@@H](C)C(=O)N[C@@H](C)C(=O)N[C@H](C(=O)N[C@H](C(=O)N[C@H](C(=O)N[C@@H](C)C(=O)O)C(C)C)C(C)C)C(C)C)COC2(C)C)C(C)C)O[C@H](CO)[C@H](O)[C@@H]1O[C@@H]1O[C@H](CO)[C@H](O)[C@H](O)[C@H]1O` (H-T(X1)V[X2]AAVVVA-OH) as the compound, how does the Activity (Epithelial cell) read?
**A.** inactive

**Q.** Which Activity (Epithelial cell) does the source give for `CC(=O)N[C@H]1[C@@H](O[C@H](C)[C@H](N)C(=O)N[C@H](C(=O)N2CCC[C@H]2C(=O)N[C@@H](C)C(=O)N[C@@H](C)C(=O)N[C@H](C(=O)N[C@H](C(=O)N[C@H](C(=O)N[C@@H](C)C(=O)N[C@@H](CCC(=O)O)C(=O)O)C(C)C)C(C)C)C(C)C)C(C)C)O[C@H](CO)[C@H](O)[C@@H]1O[C@@H]1O[C@H](CO)[C@H](O)[C@H](O)[C@H]1O` (H-T(X1)VPAAVVVAE-OH) here?
**A.** inactive

**Q.** Which Activity [1] does the source give for `CC(=O)N[C@H]1[C@@H](O[C@H](C)[C@H](N)C(=O)N[C@H](C(=O)N2CCC[C@H]2C(=O)N[C@@H](C)C(=O)N[C@@H](C)C(=O)N[C@H](C(=O)N[C@H](C(=O)N[C@H](C(=O)O)C(C)C)C(C)C)C(C)C)C(C)C)O[C@H](CO)[C@H](O)[C@@H]1O[C@@H]1O[C@H](CO)[C@H](O)[C@H](O)[C@H]1O` (H-T(X1)VPAAVVV-OH) here?
**A.** 100%

**Q.** Which Activity (Epithelial cell) does the source give for `CC(=O)N[C@H]1[C@@H](O[C@H](C)[C@H](N)C(=O)N[C@H](C(=O)N2CCC[C@H]2C(=O)N[C@@H](C)C(=O)N[C@@H](C)C(=O)N[C@H](C(=O)N[C@@H](C(=O)N[C@H](C(=O)N[C@@H](C)C(=O)O)C(C)C)C(C)C)C(C)C)C(C)C)O[C@H](CO)[C@H](O)[C@@H]1O[C@@H]1O[C@H](CO)[C@H](O)[C@H](O)[C@H]1O` here?
**A.** inactive

**Q.** With `CC(=O)N[C@H]1[C@@H](O[C@H](C)[C@H](N)C(=O)N[C@H](C(=O)N2CCC[C@@H]2C(=O)N[C@@H](C)C(=O)N[C@@H](C)C(=O)N[C@H](C(=O)N[C@H](C(=O)N[C@H](C(=O)N[C@@H](C)C(=O)O)C(C)C)C(C)C)C(C)C)C(C)C)O[C@H](CO)[C@H](O)[C@@H]1O[C@@H]1O[C@H](CO)[C@H](O)[C@H](O)[C@H]1O` as the compound, how does the Activity (Epithelial cell) read?
**A.** inactive

**Q.** With `CC(=O)N[C@H]1[C@@H](O[C@H](C)[C@H](N)C(=O)N[C@H](C(=O)N2CCC[C@H]2C(=O)N[C@@H](C)C(=O)N[C@@H](C)C(=O)O)C(C)C)O[C@H](CO)[C@H](O)[C@@H]1O[C@@H]1O[C@H](CO)[C@H](O)[C@H](O)[C@H]1O` (H-T(X1)VPAA-OH) as the compound, how does the Activity (Epithelial cell) read?
**A.** inactive

**Q.** For `CC(=O)N[C@H]1[C@@H](O[C@H](C)[C@H](N)C(=O)N[C@H](C(=O)N2CCC[C@H]2C(=O)N[C@@H](C)C(=O)NCC(=O)N[C@H](C(=O)N[C@H](C(=O)N[C@H](C(=O)NCC(=O)O)C(C)C)C(C)C)C(C)C)C(C)C)O[C@H](CO)[C@H](O)[C@@H]1O[C@@H]1O[C@H](CO)[C@H](O)[C@H](O)[C@H]1O` (H-T(X1)VPAGVVVG-OH), which Activity (Epithelial cell) is on record?
**A.** inactive

**Q.** With `CC(=O)N[C@H]1[C@@H](O[C@H](C)[C@H](N)C(=O)N[C@H](C(=O)N2CCC[C@H]2C(=O)N[C@@H](C)C(=O)N[C@@H](C)C(=O)N[C@H](C(=O)N[C@H](C(=O)N[C@@H](C)C(=O)N[C@H](C(=O)O)C(C)C)C(C)C)C(C)C)C(C)C)O[C@H](CO)[C@H](O)[C@@H]1O[C@@H]1O[C@H](CO)[C@H](O)[C@H](O)[C@H]1O` (H-T(X1)VPAAVVAV-OH) as the compound, how does the Activity (Epithelial cell) read?
**A.** inactive

**Q.** For `CC(=O)N[C@H]1[C@@H](O[C@H](C)[C@H](N)C(=O)N[C@@H](CC(C)C)C(=O)N2CCC[C@H]2C(=O)N[C@@H](C)C(=O)N[C@@H](C)C(=O)N[C@H](C(=O)N[C@H](C(=O)N[C@H](C(=O)N[C@@H](C)C(=O)O)C(C)C)C(C)C)C(C)C)O[C@H](CO)[C@H](O)[C@@H]1O[C@@H]1O[C@H](CO)[C@H](O)[C@H](O)[C@H]1O` (H-T(X1)LPAAVVVA-OH), which Activity (Epithelial cell) is on record?
**A.** inactive

**Q.** Which Activity (Epithelial cell) does the source give for `CC(=O)N[C@H]1[C@@H](O[C@H](C)[C@@H]2NOC(=O)[C@H](C)NC(=O)[C@H](C(C)C)NC(=O)[C@H](C(C)C)NC(=O)[C@H](C(C)C)NC(=O)[C@H](C)NC(=O)[C@H](C)NC(=O)[C@@H]3CCCN3C(=O)[C@H](C(C)C)NC2=O)O[C@H](CO)[C@H](O)[C@@H]1O[C@@H]1O[C@H](CO)[C@H](O)[C@H](O)[C@H]1O` (VPAAVVVA; linker N-C via X3) here?
**A.** inactive

**Q.** For `CC(=O)N[C@H]1[C@@H](O[C@H](C)[C@H](N)C(=O)N[C@H](C(=O)N2CCC[C@H]2C(=O)NCCCCCCCCCCCC(=O)O)C(C)C)O[C@H](CO)[C@H](O)[C@@H]1O[C@@H]1O[C@H](CO)[C@H](O)[C@H](O)[C@H]1O`, which Activity (Epithelial cell) is on record?
**A.** inactive

From ChEMBL document CHEMBL1140117, “Structure-activity relationship studies for the peptide portion of the bladder epithelial cell antiproliferative factor from interstitial cystitis patients” (2008)
